Laboratory results taken from ChEMBL document CHEMBL4689842, “EUbOPEN Chemogenomics Library wave 1” (2021).

System: HEK-293T
Assay: Multiplex assay against HEK293T;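 on Population Tubulin-Different-Phenotype (%): share of the cells with healthy nuclei that show this phenotype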
Assay type: toxicity, cell-based
Settings: human
Summary of the method: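 Compound was added to live cells that had been stained at seeding with Hoechst33342, BioTracker Green Microtubule Cytoskeleton Dye, MitoTracker Red and Annexin V Alexa Fluor 680, and imaging followed on a CQ1 microscope at 37°C and 5% CO2. CellPathfinder machine-learning gating divided cells into Hoechst high-intensity objects or normal cells, normal cells into healthy, pyknosed or fragmented nuclei, and pyknosed cells into mitotic or apoptotic. Tubulin, mitochondrial-mass and membrane-permeability phenotypes are per cents of healthy-nucleus cells.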

[1] = 12 h, 1 µM, compound concentration 1 uM, replicate 1
[2] = 12 h, 1 µM, compound concentration 1 uM, replicate 2
[3] = 12 h, 10 µM, compound concentration 10 uM, replicate 1
[4] = 12 h, 10 µM, compound concentration 10 uM, replicate 2
[5] = 24 h, 1 µM, compound concentration 1 uM, replicate 1
[6] = 24 h, 1 µM, compound concentration 1 uM, replicate 2
[7] = 24 h, 10 µM, compound concentration 10 uM, replicate 1
[8] = 24 h, 10 µM, compound concentration 10 uM, replicate 2

For `CNC(=O)c1ccc(Nc2nc(OC3CCCC3)c3c(-c4ccc5nc(C)oc5c4)c[nH]c3n2)c(OC)c1`, the “Population Apoptotic (%)” value [1] was 36%, the “Population Fragmented Nuclei (%)” value [1] was 20% and the “Population Healthy Nuclei (%)” value [1] was 22%. For the same compound, the “Population Hoechst High Intensity Objects (%)” value [1] was 22%, the “Population Membrane Permeable-Phenotype (%)” value [1] was 19% and the “Population Mitochondria Different-Phenotype (%)” value [1] was 28%. For the same compound, the “Population Mitotic Cells (%)” value [1] was 63%, the “Population Normal (%)” value [1] was 77% and the “Population Pyknosed Nuclei (%)” value [1] was 57%. The “Population Tubulin-Different-Phenotype (%)” value [1] was 76%, the “Total Cell Count” value [1] was 469 and the “Population Apoptotic (%)” value [2] was 37%. For the same compound, the “Population Fragmented Nuclei (%)” value [2] was 2%, the “Population Healthy Nuclei (%)” value [2] was 77% and the “Population Hoechst High Intensity Objects (%)” value [2] was 4%. The “Population Membrane Permeable-Phenotype (%)” value [2] was 18%, the “Population Mitochondria Different-Phenotype (%)” value [2] was 47% and the “Population Mitotic Cells (%)” value [2] was 62%. The “Population Normal (%)” value [2] was 95%, the “Population Pyknosed Nuclei (%)” value [2] was 19% and the “Population Tubulin-Different-Phenotype (%)” value [2] was 94%. For the same compound, the “Total Cell Count” value [2] was 712, the “Population Apoptotic (%)” value [3] was 26% and the “Population Fragmented Nuclei (%)” value [3] was 19%. For the same compound, the “Population Healthy Nuclei (%)” value [3] was 50%, the “Population Hoechst High Intensity Objects (%)” value [3] was 20% and the “Population Membrane Permeable-Phenotype (%)” value [3] was 22%. The “Population Mitochondria Different-Phenotype (%)” value [3] was 13%, the “Population Mitotic Cells (%)” value [3] was 73% and the “Population Normal (%)” value [3] was 79%. The “Population Pyknosed Nuclei (%)” value [3] was 30%, the “Population Tubulin-Different-Phenotype (%)” value [3] was 58% and the “Total Cell Count” value [3] was 532. For the same compound, the “Population Apoptotic (%)” value [4] was 14%, the “Population Fragmented Nuclei (%)” value [4] was 3% and the “Population Healthy Nuclei (%)” value [4] was 91%. The “Population Hoechst High Intensity Objects (%)” value [4] was 5%, the “Population Membrane Permeable-Phenotype (%)” value [4] was 13% and the “Population Mitochondria Different-Phenotype (%)” value [4] was 27%. For the same compound, the “Population Mitotic Cells (%)” value [4] was 85%, the “Population Normal (%)” value [4] was 94% and the “Population Pyknosed Nuclei (%)” value [4] was 4%. For the same compound, the “Population Tubulin-Different-Phenotype (%)” value [4] was 83%, the “Total Cell Count” value [4] was 1205 and the “Population Apoptotic (%)” value [5] was 61%. The “Population Fragmented Nuclei (%)” value [5] was 28%, the “Population Healthy Nuclei (%)” value [5] was 13% and the “Population Hoechst High Intensity Objects (%)” value [5] was 25%. For the same compound, the “Population Membrane Permeable-Phenotype (%)” value [5] was 10%, the “Population Mitochondria Different-Phenotype (%)” value [5] was 54% and the “Population Mitotic Cells (%)” value [5] was 38%. The “Population Normal (%)” value [5] was 74%, the “Population Pyknosed Nuclei (%)” value [5] was 57% and the “Population Tubulin-Different-Phenotype (%)” value [5] was 58%. For the same compound, the “Total Cell Count” value [5] was 472, the “Population Apoptotic (%)” value [6] was 43% and the “Population Fragmented Nuclei (%)” value [6] was 3%. For the same compound, the “Population Healthy Nuclei (%)” value [6] was 80%, the “Population Hoechst High Intensity Objects (%)” value [6] was 9% and the “Population Membrane Permeable-Phenotype (%)” value [6] was 5%. The “Population Mitochondria Different-Phenotype (%)” value [6] was 66%, the “Population Mitotic Cells (%)” value [6] was 56% and the “Population Normal (%)” value [6] was 90%. The “Population Pyknosed Nuclei (%)” value [6] was 15%, the “Population Tubulin-Different-Phenotype (%)” value [6] was 78% and the “Total Cell Count” value [6] was 721. The “Population Apoptotic (%)” value [7] was 24%, the “Population Fragmented Nuclei (%)” value [7] was 20% and the “Population Healthy Nuclei (%)” value [7] was 62%. The “Population Hoechst High Intensity Objects (%)” value [7] was 15%, the “Population Membrane Permeable-Phenotype (%)” value [7] was 23% and the “Population Mitochondria Different-Phenotype (%)” value [7] was 15%. The “Population Mitotic Cells (%)” value [7] was 75%, the “Population Normal (%)” value [7] was 84% and the “Population Pyknosed Nuclei (%)” value [7] was 17%. The “Population Tubulin-Different-Phenotype (%)” value [7] was 81%, the “Total Cell Count” value [7] was 481 and the “Population Apoptotic (%)” value [8] was 11%. The “Population Fragmented Nuclei (%)” value [8] was 10%, the “Population Healthy Nuclei (%)” value [8] was 86% and the “Population Hoechst High Intensity Objects (%)” value [8] was 5%. For the same compound, the “Population Membrane Permeable-Phenotype (%)” value [8] was 17%, the “Population Mitochondria Different-Phenotype (%)” value [8] was 11% and the “Population Mitotic Cells (%)” value [8] was 88%. For the same compound, the “Population Normal (%)” value [8] was 94%, the “Population Pyknosed Nuclei (%)” value [8] was 2% and the “Population Tubulin-Different-Phenotype (%)” value [8] was 87%. For the same compound, the “Total Cell Count” value [8] was 1423.

With `Cn1nc(C(F)(F)F)cc1-c1cnc(N2CCc3cc(S(=O)(=O)Nc4c(F)cc(Cl)cc4F)cc(N4CCCC4=O)c32)nc1` [TP-020] the “Population Apoptotic (%)” value [1] was 25%, the “Population Fragmented Nuclei (%)” value [1] was 10% and the “Population Healthy Nuclei (%)” value [1] was 71%. For the same compound, the “Population Hoechst High Intensity Objects (%)” value [1] was 10%, the “Population Membrane Permeable-Phenotype (%)” value [1] was 6% and the “Population Mitochondria Different-Phenotype (%)” value [1] was 9%. For the same compound, the “Population Mitotic Cells (%)” value [1] was 74%, the “Population Normal (%)” value [1] was 89% and the “Population Pyknosed Nuclei (%)” value [1] was 18%. For the same compound, the “Population Tubulin-Different-Phenotype (%)” value [1] was 16%, the “Total Cell Count” value [1] was 692 and the “Population Apoptotic (%)” value [2] was 16%. The “Population Fragmented Nuclei (%)” value [2] was 5%, the “Population Healthy Nuclei (%)” value [2] was 89% and the “Population Hoechst High Intensity Objects (%)” value [2] was 1%. For the same compound, the “Population Membrane Permeable-Phenotype (%)” value [2] was 9%, the “Population Mitochondria Different-Phenotype (%)” value [2] was 13% and the “Population Mitotic Cells (%)” value [2] was 83%. The “Population Normal (%)” value [2] was 98%, the “Population Pyknosed Nuclei (%)” value [2] was 5% and the “Population Tubulin-Different-Phenotype (%)” value [2] was 37%. For the same compound, the “Total Cell Count” value [2] was 1398, the “Population Apoptotic (%)” value [3] was 17% and the “Population Fragmented Nuclei (%)” value [3] was 14%. The “Population Healthy Nuclei (%)” value [3] was 63%, the “Population Hoechst High Intensity Objects (%)” value [3] was 11% and the “Population Membrane Permeable-Phenotype (%)” value [3] was 2%. The “Population Mitochondria Different-Phenotype (%)” value [3] was 2%, the “Population Mitotic Cells (%)” value [3] was 82% and the “Population Normal (%)” value [3] was 88%. For the same compound, the “Population Pyknosed Nuclei (%)” value [3] was 21%, the “Population Tubulin-Different-Phenotype (%)” value [3] was 3% and the “Total Cell Count” value [3] was 565. The “Population Apoptotic (%)” value [4] was 4%, the “Population Fragmented Nuclei (%)” value [4] was 9% and the “Population Healthy Nuclei (%)” value [4] was 86%. For the same compound, the “Population Hoechst High Intensity Objects (%)” value [4] was 1%, the “Population Mitochondria Different-Phenotype (%)” value [4] was 5% and the “Population Mitotic Cells (%)” value [4] was 95%. The “Population Normal (%)” value [4] was 98%, the “Population Pyknosed Nuclei (%)” value [4] was 4% and the “Population Tubulin-Different-Phenotype (%)” value [4] was 5%. For the same compound, the “Total Cell Count” value [4] was 1658, the “Population Apoptotic (%)” value [5] was 21% and the “Population Fragmented Nuclei (%)” value [5] was 10%. For the same compound, the “Population Hoechst High Intensity Objects (%)” value [5] was 7%, the “Population Membrane Permeable-Phenotype (%)” value [5] was 12% and the “Population Mitochondria Different-Phenotype (%)” value [5] was 8%. For the same compound, the “Population Mitotic Cells (%)” value [5] was 78%, the “Population Normal (%)” value [5] was 92% and the “Population Pyknosed Nuclei (%)” value [5] was 8%. The “Population Tubulin-Different-Phenotype (%)” value [5] was 31%, the “Total Cell Count” value [5] was 805 and the “Population Apoptotic (%)” value [6] was 6%. The “Population Fragmented Nuclei (%)” value [6] was 12%, the “Population Healthy Nuclei (%)” value [6] was 81% and the “Population Hoechst High Intensity Objects (%)” value [6] was 1%. The “Population Membrane Permeable-Phenotype (%)” value [6] was 13%, the “Population Mitochondria Different-Phenotype (%)” value [6] was 6% and the “Population Mitotic Cells (%)” value [6] was 93%. For the same compound, the “Population Normal (%)” value [6] was 98%, the “Population Pyknosed Nuclei (%)” value [6] was 5% and the “Population Tubulin-Different-Phenotype (%)” value [6] was 47%. For the same compound, the “Total Cell Count” value [6] was 1839, the “Population Apoptotic (%)” value [7] was 26% and the “Population Fragmented Nuclei (%)” value [7] was 11%. For the same compound, the “Population Healthy Nuclei (%)” value [7] was 77%, the “Population Hoechst High Intensity Objects (%)” value [7] was 5% and the “Population Membrane Permeable-Phenotype (%)” value [7] was 8%. For the same compound, the “Population Mitochondria Different-Phenotype (%)” value [7] was 1%, the “Population Mitotic Cells (%)” value [7] was 73% and the “Population Normal (%)” value [7] was 94%. The “Population Pyknosed Nuclei (%)” value [7] was 10%, the “Population Tubulin-Different-Phenotype (%)” value [7] was 7% and the “Total Cell Count” value [7] was 670. For the same compound, the “Population Apoptotic (%)” value [8] was 3%, the “Population Fragmented Nuclei (%)” value [8] was 26% and the “Population Healthy Nuclei (%)” value [8] was 71%. For the same compound, the “Population Hoechst High Intensity Objects (%)” value [8] was 3%, the “Population Membrane Permeable-Phenotype (%)” value [8] was 5% and the “Population Mitochondria Different-Phenotype (%)” value [8] was 0%. The “Population Mitotic Cells (%)” value [8] was 96%, the “Population Normal (%)” value [8] was 96% and the “Population Pyknosed Nuclei (%)” value [8] was 2%. The “Population Tubulin-Different-Phenotype (%)” value [8] was 5% and the “Total Cell Count” value [8] was 2801.
